Compounds with a hit are over-represented: about 3.1% of the library has one in this group of screens.
KCNQ1 act – human KCNQ1 channel potentiation or activation | AID 2648 | actives 0.35% (n = 310,000) | CHO-K1 KCNQ1, thallium flux FluxOR fluorescence; hits give high values | P51787 | B-score at 10 µM;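 active means fluorescence ratio B-score, a plate-corrected score, at least three library SD, with initial intensity B-score within 5 SD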
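Assay system: stable KCNQ1 CHO-K1 line; medium: assay buffer, equal DMSO in all wells; timing: 90 min dye loading and 20 min compound exposure, both at room temperature; technique: kinetic FluxOR thallium fluorescence, 10-s 1-Hz baseline, 110-s post-stimulus read; read-out basis: B score of baseline-normalized fluorescence ratio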
KCNQ1 block – inhibitors of human KCNQ1 potassium channel. P51787. CHO-K1 KCNQ1, FluxOR thallium flux fluorescence; hits give high values. B-score at 10 µM. actives 1.3% (n = 310,000);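 active means compounds whose thallium flux B-score, printed positive for inhibition, exceeds three library SD while starting fluorescence stays within three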;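 further: channel opened by potassium depolarization with thallium stimulus after 20 min compound exposure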
KCNK3 block – human KCNK3 channel inhibition, primary screen; CHO-KCNK3 thallium flux, FluxOR fluorescence; hits give low values; B-score at 10 µM; actives 0.84% (n = 340,000);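 active means B-score under library mean minus 4 SD, starting fluorescence ratio at most library mean plus 5 SD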;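 further: more negative B-score means stronger inhibition of thallium flux through KCNK3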
hERG rescue – compounds protecting human hERG from proarrhythmic drug block; activation (rescue from dofetilide block), less the hit threshold, % at 10 µM; Q12809; AID 1511; CHO-hERG, FluxOR thallium flux, dofetilide IC70 present; actives 0.51% (n = 310,000);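 active means activation above the mean of controls blocked by dofetilide plus 5 SD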;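 further: thallium influx through hERG after potassium depolarization seen as dye fluorescence rise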
KCNK9 inh – blocks the human KCNK9 two-pore domain potassium channel; Q9NPC2; HEK293 KCNK9, FluxOR thallium flux fluorescence; hits give low values; B-score at 10 µM; actives 1.2% (n = 310,000);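 active means ratio B-score over 3 SD below the library mean, with starting fluorescence within 5 SD of its mean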;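 further: negative B-score means less thallium flux so channel inhibition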
Target sequence (Q9NPC2 whole entry, looked up, the tested form may be a part): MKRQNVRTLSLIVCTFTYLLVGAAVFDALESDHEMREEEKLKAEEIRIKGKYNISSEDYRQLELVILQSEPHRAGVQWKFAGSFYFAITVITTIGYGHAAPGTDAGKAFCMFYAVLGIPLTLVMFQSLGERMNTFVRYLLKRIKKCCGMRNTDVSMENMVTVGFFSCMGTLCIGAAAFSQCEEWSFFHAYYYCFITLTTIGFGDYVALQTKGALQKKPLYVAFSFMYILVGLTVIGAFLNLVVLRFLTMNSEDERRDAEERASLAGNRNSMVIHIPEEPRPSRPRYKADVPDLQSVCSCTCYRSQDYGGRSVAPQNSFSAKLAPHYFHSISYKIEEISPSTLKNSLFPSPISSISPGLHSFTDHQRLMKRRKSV
KCNK9 block conf – confirmation of human KCNK9 potassium channel inhibitors; shares compounds with KCNK9 inh; HEK293 KCNK9 cells, FluxOR thallium flux fluorescence; inhibition, % at 10 µM; actives 43% (n = 4,900);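 active means thallium signal inhibited by more than 5 SD of the compound-free buffer control wells, on both duplicate plates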
Kir2-1 spec – mouse Kir2.1 off-target activity of KCNK9 modulators | shares compounds with KCNK9 inh | Kir2.1 cells, FluxOR thallium flux fluorescence | inhibition, % at 10 µM | actives 4% (n = 4,900) | AID 492993;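 active means thallium signal drop more than 5 SD beyond the mean of the no-compound control wells, seen in both duplicate plates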;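 further: signal is fluorescence rise after thallium addition divided by baseline fluorescence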
HEK293 Tl ctr – second counter-screen for KCNK9 modulators: effect in non-induced cells. actives 40% (n = 4,900). shares compounds with KCNK9 inh. AID 492997. inhibition, % at 10 µM. non-induced KCNK9-HEK293, FluxOR thallium flux;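 active means thallium signal drop beyond 5 SD of the untreated control mean, on both duplicate plates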
Of the large screens only hits and unclear results are named; the others gave an inactive call (follow-up assays come after a bar, where shown).

Cc1cc(N/N=C/c2ccccc2Cl)nc(NCc2ccccc2)n1	none | KCNK9 block conf inactive | Kir2-1 spec inactive | HEK293 Tl ctr inactive
CCCCCCc1cc2cc(C(=O)Nc3ccc(OC)cc3)c(=O)oc2cc1O	none
COc1ccc(N2CC(C(=O)Nc3nnc(SCc4ccccn4)s3)CC2=O)cc1 (stereo not drawn)	none
Cc1ccc2sc(NNC(=O)c3cc(=O)c4ccccc4o3)nc2c1C	none | KCNK9 block conf inactive | Kir2-1 spec inactive | HEK293 Tl ctr inactive
Cc1ccc(NC(=O)CN(C)Cc2cccs2)cc1Cl	KCNK9 inh -16 | KCNK9 block conf 68% | Kir2-1 spec inactive | HEK293 Tl ctr 32%
CCOc1ccc(OCCOC(=O)C2CCN(S(=O)(=O)c3ccc(C)c(C)c3)CC2)cc1	none | KCNK9 block conf inactive | Kir2-1 spec inactive | HEK293 Tl ctr inactive
CN(C)S(=O)(=O)c1cccc(NC(=S)NCCCn2ccnc2)c1	none
CCCCn1c(-c2csc(CCC)c2)n[nH]c1=S	none | KCNK9 block conf inactive | Kir2-1 spec inactive | HEK293 Tl ctr inactive
CC(C)Oc1ccc(CNC(=O)c2ccc3c(c2)N(C)CCS3)cc1	none | KCNK9 block conf inactive | Kir2-1 spec inactive | HEK293 Tl ctr inactive
COc1ccc(C)cc1NC(=S)NC(C)c1ccc(OC)c(OC)c1 (stereo not drawn)	none
CC(Oc1ccc(F)cc1)C(=O)Nc1cc(Cl)ccc1-n1cncn1 (stereo not drawn)	none
O=C(c1ccccc1)c1nn(-c2ccccc2)c2nnc(Cc3ccccc3)c(=O)n12	none | KCNK9 block conf inactive | Kir2-1 spec inactive | HEK293 Tl ctr inactive
COc1ccc(C2(CNS(=O)(=O)c3ccc(C)cc3)CCOCC2)cc1	none
COc1ccc(-n2c(SCC(=O)Nc3ccc(Cl)cc3)nc(O)c(Cc3ccccc3)c2=O)cc1	none | KCNK9 block conf inactive | Kir2-1 spec inactive | HEK293 Tl ctr inactive
COc1cccc(N2CCN(CC(=O)NC3=Nc4ccccc4N=C(C)C3c3ccccc3)CC2)c1 (stereo not drawn)	KCNK9 inh -14 | KCNK9 block conf 54% | Kir2-1 spec inactive | HEK293 Tl ctr 28%
O=S(=O)(N/N=C/c1ccc(Cl)cc1)c1ccc(Cc2ncc(C(F)(F)F)cc2Cl)s1	KCNQ1 block 10, KCNK3 block -9.3 | KCNK9 block conf inactive | Kir2-1 spec inactive | HEK293 Tl ctr inactive
Cc1ccc(-c2nn(-c3ccccc3)cc2/C=N/n2c(-c3cccs3)n[nH]c2=S)cc1	none | KCNK9 block conf inactive | Kir2-1 spec inactive | HEK293 Tl ctr inactive
Cc1ccc(S(=O)(=O)c2c(C)cc(C)nc2Cl)cc1	none
COc1cccc(NC(=O)N(Cc2ccco2)C(C)c2cccs2)c1 (stereo not drawn)	none
CCn1nc(C)c(/C=N/NC(=O)c2ccc3c(c2)c(C)c(C)n3Cc2ccccc2)c1C	KCNK9 inh -15 | KCNK9 block conf 54% | Kir2-1 spec inactive | HEK293 Tl ctr 28%
Cc1cc(C)nc(N=Nc2c(O)n(Cc3ccc(Cl)cc3)c3ccccc23)n1	KCNK9 inh -18 | KCNK9 block conf 72% | Kir2-1 spec inactive | HEK293 Tl ctr 26%
COc1ccc(NC2CCCN(C(=O)CCc3cccc(Cl)c3)C2)cc1 (stereo not drawn)	none | KCNK9 block conf inactive | Kir2-1 spec inactive | HEK293 Tl ctr inactive
CCOc1ccc(/C=C2\SC(=S)N(CCC(=O)Nc3cccc(C(=O)O)c3)C2=O)cc1	none | KCNK9 block conf inactive | Kir2-1 spec inactive | HEK293 Tl ctr inactive
O=C(COC(=O)c1ccc([N+](=O)[O-])cc1)NC12CC3CC(CC(C3)C1)C2	none (no result: KCNQ1 act, KCNQ1 block, hERG rescue, KCNK9 inh)
CC(C)(C)NC(=O)CSc1nc(Cc2ccccc2)nc2ccccc12	none
O=C(Nc1nc(-c2ccccc2)cs1)C1COc2ccccc2O1 (stereo not drawn)	none
Cc1cccc(C)c1NC(=S)N/N=C/c1ccc(OCCC(C)C)cc1	none
CCc1ccc(-c2nn(-c3ccccc3)cc2C2SCC(=O)N2Cc2ccco2)cc1 (stereo not drawn)	none | KCNK9 block conf inactive | Kir2-1 spec inactive | HEK293 Tl ctr inactive
Cc1ccc(NC(=O)/C(=C/c2cccs2)NC(=O)c2ccco2)cc1	none
O=C(/C=C/c1ccccc1)N1c2ccccc2Sc2ccc(C(F)(F)F)cc21	KCNK9 inh -9.2 | KCNK9 block conf 26% | Kir2-1 spec inactive | HEK293 Tl ctr 36%
C=C(C)COc1ccc(-c2ncncc2-c2ccc(Cl)cc2)c(O)c1	none
Cc1ccc(CSc2nnc(SCC(=O)N/N=C/C=C/c3ccccc3[N+](=O)[O-])s2)cc1	KCNK9 inh -15 | KCNK9 block conf 64% | Kir2-1 spec inactive | HEK293 Tl ctr 30%
Cc1cc(C)nc(/N=c2/ssnc2Cl)c1	none | KCNK9 block conf inactive | Kir2-1 spec inactive | HEK293 Tl ctr inactive
CCOC(=O)C1=C(C)NC(SCC(=O)Nc2nc(C)cs2)=C(C#N)C1c1cccs1 (stereo not drawn)	none (no result: KCNK3 block)
CN(C(=O)COC(=O)CCc1c[nH]c2ccccc12)C(c1ccccc1)c1ccccc1	KCNK9 inh -9.5 | KCNK9 block conf 43.5% | Kir2-1 spec inactive | HEK293 Tl ctr 27.5%
CC1CCC(=NO)C(=NO)C1 (stereo not drawn)	none (no result: KCNQ1 act, KCNQ1 block, hERG rescue, KCNK9 inh)
CN(C1CCCCC1)S(=O)(=O)c1ccc2c(c1)c(=O)c(C(=O)NCCCN1CCCC1)cn2C	none
O=C(COC(=O)C1CCN(c2ccc(C(F)(F)F)cn2)CC1)c1ccccc1	none | KCNK9 block conf inactive | Kir2-1 spec inactive | HEK293 Tl ctr inactive
CCOC(=O)C1CCN(Cc2cc(Cl)c3ccccc3c2O)CC1	none | KCNK9 block conf inactive | Kir2-1 spec inactive | HEK293 Tl ctr inactive
O=C1CSC(c2cn(-c3ccccc3)nc2-c2cccs2)N1CC1CCCO1 (stereo not drawn)	none
CCN(CC)S(=O)(=O)c1ccc(N2CCOCC2)c(NC(=O)c2ccc3ccccc3c2)c1	KCNK9 inh -9.9 | KCNK9 block conf inactive | Kir2-1 spec inactive | HEK293 Tl ctr 28%
CC(=O)c1cccc(OCC(O)CNCCOc2ccc(C)cc2)c1 (stereo not drawn)	none
CN(CC1CCN(CCc2cccc(C(F)(F)F)c2)CC1)C(=O)c1ccc(F)cc1	none | KCNK9 block conf inactive | Kir2-1 spec inactive | HEK293 Tl ctr inactive
CCn1nc([N+](=O)[O-])c(C(C#N)c2nc3cc(C(F)(F)F)ccc3s2)c(Cl)c1=O (stereo not drawn)	none | KCNK9 block conf inactive | Kir2-1 spec inactive | HEK293 Tl ctr inactive
Nc1nc2n(n1)C(=O)CC(c1ccccc1[N+](=O)[O-])N2 (stereo not drawn)	none
Cc1ccccc1NC(=O)CN1C(=O)S/C(=C\c2cccn2-c2cccc(C(=O)O)c2)C1=O	none
